Data published in ChEMBL document CHEMBL1146220, “Rational optimization of the binding affinity of CD4 targeting peptidomimetics with potential anti HIV activity” (J Med Chem, 2007).
Numbered stars: 1 amine (or outer) side, 2 acyl side, 3 side chain; on linkers, the order of the positions; unused ones are H or OH. Square brackets hold non-standard residues; d marks the D form. Peptide text beside a SMILES is read from it. * marks the point of attachment. Acetyl(2-naphthyloxy) = O=C(COc1ccc2ccccc2c1)*; Alaninol(O-CO) = C[C@@H](COC(=O)[*:2])N[*:1]; NH(1-Adamantyl) = C1C2CC3CC1CC(N*)(C2)C3; X1 = O=C(OC[C@@H]1CCCN1[*:1])[*:2]; X2 = S=C(NC1CC1)OC[C@@H]1CCCN1*; X3 = O=C(COc1cccc2cccnc12)*; NHcHex = C1CCC(N*)CC1; NHcPent = C1CCC(N*)C1; NHtBu = CC(C)(C)N*

How the values were obtained:
[1] = Half life by pronase digestion assay; format: ADME; details: pronase (protease digestion)
In short: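 Pronase digestion was run at 37 °C. Aliquots were taken at 5, 10, 15, 20 and 30 min and quenched with 1 M acetic acid. Hydrolysis products were identified as M+H+/Na+/K+ ions, and t1/2 was derived from the disappearance time course.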

[2] = target: T-cell surface glycoprotein CD4 (Homo sapiens, UniProt P01730); assay: Binding affinity to CD4 by SPR assay
In short: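 Test ligands passed over the CD4 SPR surface at a series of concentrations, recording the concentration-dependent maximum response units (RU). Surface regenerated between runs with short pulses of 100 mM H3PO4. Only the lower concentrations (generally up to 50 µM) fitting a one-site binding model were used. KD was taken as the concentration at RUmax/2.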

Row | Compound | half-life [1] | Kd [2]
1 | CC(C)[C@H](NC(=O)[C@H](CCCCN)NC(=O)COc1ccc2ccccc2c1)C(=O)NCC(=O)N[C@H](C(=O)N1CCC[C@H]1COC(=O)NC1CCCCC1)[C@@H](C)O ({Acetyl(2-naphthyloxy)}-KVGT[X1]-NHcHex) | 27.3 min | 35 µM
2 | CC(C)[C@H](NC(=O)[C@H](CCCCN)NC(=O)COc1ccc2ccccc2c1)C(=O)NCC(=O)N[C@H](C(=O)N1CCC[C@H]1COC(=O)NC1CCCC1)[C@@H](C)O ({Acetyl(2-naphthyloxy)}-KVGT[X1]-NHcPent) | – | 16 µM
3 | CC(C)[C@H](NC(=O)[C@H](CCCCN)NC(=O)COc1ccc2ccccc2c1)C(=O)NCC(=O)N[C@H](C(=O)N1CCC[C@H]1COC(=S)NC1CC1)[C@@H](C)O ({Acetyl(2-naphthyloxy)}-KVGT-X2) | – | 27 µM
4 | CC(C)[C@H](NC(=O)[C@H](CCCCN)NC(=O)COc1ccc2ccccc2c1)C(=O)NCC(=O)N[C@H](C(=O)N[C@@H](C)COC(=O)NC12CC3CC(CC(C3)C1)C2)[C@@H](C)O ({Acetyl(2-naphthyloxy)}-KVGT[Alaninol(O-CO)]-{NH(1-Adamantyl)}) | – | 80 µM
5 | CC(C)[C@H](NC(=O)[C@H](CCCCN)NC(=O)COc1ccc2ccccc2c1)C(=O)NCC(=O)N[C@H](C(=O)N[C@@H](C)COC(=O)NC1CCCC1)[C@@H](C)O ({Acetyl(2-naphthyloxy)}-KVGT[Alaninol(O-CO)]-NHcPent) | – | 62 µM
6 | CC(C)[C@H](NC(=O)[C@H](CCCCN)NC(=O)COc1ccc2ccccc2c1)C(=O)NCC(=O)N[C@H](C(=O)N1CCC[C@H]1COC(=O)NC(C)(C)C)[C@@H](C)O ({Acetyl(2-naphthyloxy)}-KVGT[X1]-NHtBu) | – | 6 µM
7 | CCOC(=O)CNC(=O)OC[C@@H]1CCCN1C(=O)[C@@H](NC(=O)CNC(=O)[C@@H](NC(=O)[C@H](CCCCN)NC(=O)COc1ccc2ccccc2c1)C(C)C)[C@@H](C)O ({Acetyl(2-naphthyloxy)}-KVGT[X1]G-OEt) | 23 min | 26 µM
8 | H-NMWQKVGTPL-OH | 6 min | 6000 µM
9 | CC(C)[C@H](NC(=O)[C@H](CCCCN)NC(=O)COc1cccc2cccnc12)C(=O)NCC(=O)N[C@H](C(=O)N[C@@H](C)COC(=O)NC(C)(C)C)[C@@H](C)O (X3-KVGT[Alaninol(O-CO)]-NHtBu) | – | 13 µM
10 | CC(C)[C@H](NC(=O)[C@H](CCCCN)NC(=O)COc1ccc2ccccc2c1)C(=O)NCC(=O)N[C@H](C(=O)N[C@@H](C)COC(=O)NC(C)(C)C)C(C)O (single isomer, unassigned) | – | 20 µM
11 | CC(C)[C@H](NC(=O)[C@H](CCCCN)NC(=O)COc1cccc2cccnc12)C(=O)NCC(=O)N[C@H](C(=O)N1CCC[C@H]1COC(=O)NC(C)(C)C)[C@@H](C)O (X3-KVGT[X1]-NHtBu) | – | 26 µM
